Consider 26 compounds from ChEMBL document CHEMBL1138502, “Discovery and biological evaluation of novel cyanoguanidine P2X(7) antagonists with analgesic activity in a rat model of neuropathic pain” (J Med Chem, 2009).

In test [1] the target is T1, P2X purinoceptor 7 (Homo sapiens, UniProt Q99572).
T1 sequence (Q99572 whole entry): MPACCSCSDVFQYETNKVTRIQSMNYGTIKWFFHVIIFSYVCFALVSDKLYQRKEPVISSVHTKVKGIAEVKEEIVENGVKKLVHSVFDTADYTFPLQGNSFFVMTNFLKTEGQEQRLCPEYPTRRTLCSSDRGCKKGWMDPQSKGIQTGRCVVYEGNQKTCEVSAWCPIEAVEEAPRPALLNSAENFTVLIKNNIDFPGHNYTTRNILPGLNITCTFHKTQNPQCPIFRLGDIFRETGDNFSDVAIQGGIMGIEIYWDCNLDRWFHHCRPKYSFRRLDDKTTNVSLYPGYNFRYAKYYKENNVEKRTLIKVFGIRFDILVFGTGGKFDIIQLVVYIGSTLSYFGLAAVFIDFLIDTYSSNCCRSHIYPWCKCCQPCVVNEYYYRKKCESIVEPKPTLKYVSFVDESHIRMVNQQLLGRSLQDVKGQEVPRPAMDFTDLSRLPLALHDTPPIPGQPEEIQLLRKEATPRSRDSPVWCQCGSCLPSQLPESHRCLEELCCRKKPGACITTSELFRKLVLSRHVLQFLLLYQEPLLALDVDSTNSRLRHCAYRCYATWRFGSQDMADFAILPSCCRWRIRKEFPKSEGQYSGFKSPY
The test is described as follows: Antagonist activity at human cloned P2X7 receptor expressed in HEK293 cells assessed as inhibition of calcium flux by FLIPR assay. The format is functional, cell-based. In outline:
(§1)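 Calcium influx read on a fluorometric imaging plate reader with Fluo-4 as the calcium-sensing dye. The P2X7 agonist was benzoylbenzoic ATP (BzATP). pIC50 values are the mean of two experiments unless otherwise indicated; some values are the mean of more than two experiments, with standard deviation shown.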
A general note: Calcium assays in cells follow changes in intracellular calcium, usually with a dye or a luminescent sensor.

In test [2] the target is T2, P2X purinoceptor 7 (Rattus norvegicus, UniProt Q64663).
T2 sequence (Q64663 whole entry): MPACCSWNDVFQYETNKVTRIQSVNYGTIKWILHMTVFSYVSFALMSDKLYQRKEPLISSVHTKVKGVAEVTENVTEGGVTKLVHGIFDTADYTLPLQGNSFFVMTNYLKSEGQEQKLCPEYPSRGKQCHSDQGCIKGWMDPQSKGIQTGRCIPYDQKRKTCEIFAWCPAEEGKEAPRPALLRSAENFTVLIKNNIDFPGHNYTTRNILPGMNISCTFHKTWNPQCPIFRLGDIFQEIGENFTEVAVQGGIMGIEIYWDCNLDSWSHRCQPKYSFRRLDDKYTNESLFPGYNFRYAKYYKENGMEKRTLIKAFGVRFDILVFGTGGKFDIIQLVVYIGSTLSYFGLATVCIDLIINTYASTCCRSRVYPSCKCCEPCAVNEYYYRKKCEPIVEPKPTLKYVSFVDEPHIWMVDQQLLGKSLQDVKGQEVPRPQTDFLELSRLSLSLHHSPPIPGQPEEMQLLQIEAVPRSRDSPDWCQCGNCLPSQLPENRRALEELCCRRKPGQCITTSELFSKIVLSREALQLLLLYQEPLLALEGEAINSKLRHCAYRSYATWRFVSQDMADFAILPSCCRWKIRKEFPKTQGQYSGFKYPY
The experiment in a line: Antagonist activity at rat cloned P2X7 receptor expressed in HEK293 cells assessed as inhibition of calcium flux by FLIPR assay. The format is functional, cell-based. In outline: as §1

For orientation: IC50 means the midpoint of a concentration-inhibition curve. As to `COc1ccc(CCC(=O)NC(N=C(NC#N)Nc2ccccc2C)C(C)(C)C)cc1OC` (configuration not stated), the results for the IC50 at P2X purinoceptor 7 [1] and at P2X purinoceptor 7 [2] were 200 nM and 316 nM, respectively.

Regarding `COc1ccc(CC(=O)NC(NC(=NC#N)Nc2cccnc2OC)C(C)(Cl)Cl)cc1OC` (configuration not stated), the IC50 is 31.6 nM on P2X purinoceptor 7 [1] and 7.94 nM on P2X purinoceptor 7 [2].

For `COc1ccccc1NC(=NC(NC(=O)Cc1ccc(OC)c(OC)c1)C(C)(C)C)NC#N` (configuration not stated), the IC50 was 158 nM on P2X purinoceptor 7 [1] and 25.1 nM on P2X purinoceptor 7 [2].

For the compound `COc1ccc(CC(=O)NC(N=C(NC#N)Nc2cc(C)ccc2C)C(C)(C)C)cc1OC` (configuration not stated), the figures for the IC50 at P2X purinoceptor 7 [1] and on P2X purinoceptor 7 [2] were 63.1 nM and 3.16 nM, respectively.

Take `COc1ccc(CC(=O)NC(N/C(=N/C#N)Nc2cccc(F)c2F)C(C)(C)C)cc1OC` (configuration not stated): the IC50 was 316 nM at P2X purinoceptor 7 [1] and 100 nM on P2X purinoceptor 7 [2].

Turning to `O=C(CC12CC3CC(CC(C3)C1)C2)Nc1ccc2[nH]ncc2c1`, the IC50 on P2X purinoceptor 7 [1] is 158 nM; at P2X purinoceptor 7 [2], 501 nM.

Regarding `COc1ccc(CC(=O)NC(N=C(NC#N)Nc2ccc(F)c(F)c2)C(C)(C)C)cc1OC` (configuration not stated), the figures for the IC50 at P2X purinoceptor 7 [1] and at P2X purinoceptor 7 [2] were 794 nM and 50.1 nM, respectively.

Turning to `COc1ccc(CC(=O)NC(N/C(=N/C#N)Nc2cccnc2Cl)C(C)(C)C)cc1OC` (configuration not stated), the IC50 at P2X purinoceptor 7 [1] is 79.4 nM; at P2X purinoceptor 7 [2] it was 39.8 nM.

Take `COc1ccc(CCCC(=O)NC(NC(=NC#N)Nc2ccccc2C)C(C)(C)C)cc1` (configuration not stated): the IC50 is 79.4 nM at P2X purinoceptor 7 [1] and 31.6 nM on P2X purinoceptor 7 [2].

As to `CC(Cl)(Cl)C(NC(=O)c1ccc(Cl)cc1)NC(=NC#N)Nc1cccnc1Cl` (configuration not stated), the figures for the IC50 on P2X purinoceptor 7 [1] and on P2X purinoceptor 7 [2] were 63.1 nM and 126 nM, respectively.

`COc1ccc(CC(=O)NC(NC(=NC#N)Nc2ccccc2C)C(C)(C)C)cc1OC` (stereo in doubt; (-)-13): the IC50 at P2X purinoceptor 7 [1] is 5010 nM; at P2X purinoceptor 7 [2], 501 nM.

Turning to `COc1ccc(CC(=O)NC(NC(=NC#N)Nc2c(F)cc(F)cc2F)C(C)(C)C)cc1OC` (configuration not stated), the IC50 at P2X purinoceptor 7 [1] is 100 nM; at P2X purinoceptor 7 [2], 31.6 nM.

On to `Cc1ccccc1N/C(=N\C#N)NC(NC(=O)Cc1ccc(Cl)cc1)C(C)(C)C` (configuration not stated), for which the IC50 at P2X purinoceptor 7 [1] was 63.1 nM; at P2X purinoceptor 7 [2], 20 nM.

Regarding `COc1ccc(CC(=O)NC(NC(=S)Nc2ccccc2C)C(Cl)(Cl)Cl)cc1OC` (configuration not stated), the figures for the IC50 at P2X purinoceptor 7 [1] and at P2X purinoceptor 7 [2] were 100 nM and 50.1 nM, respectively.

With `Cc1ncccc1NC(=NC#N)NC(NC(=O)CCCCc1ccccc1)C(C)(C)C` (configuration not stated), the IC50 at P2X purinoceptor 7 [1] is 63.1 nM; on P2X purinoceptor 7 [2], 50.1 nM.

As to `COc1ccc(CC(=O)NC(N/C(=N/C#N)Nc2c(F)cccc2F)C(C)(C)C)cc1OC` (configuration not stated), the IC50 on P2X purinoceptor 7 [1] is 200 nM; at P2X purinoceptor 7 [2], 31.6 nM.

Take `Cc1ccc(CC(=O)NC(NC(=NC#N)Nc2cccnc2C)C(C)(C)C)cc1F` (configuration not stated): the IC50 at P2X purinoceptor 7 [1] is 63.1 nM; on P2X purinoceptor 7 [2] it was 200 nM.

For the compound `COc1cc(OC)cc(C(=O)NC(N=C(NC#N)Nc2ccccc2C)C(C)(C)C)c1` (configuration not stated), the IC50 at P2X purinoceptor 7 [1] was 2510 nM; on P2X purinoceptor 7 [2] it was 794 nM.

On to `CSc1ccc(CC(=O)NC(N=C(NC#N)Nc2cccnc2C)C(C)(C)C)cc1` (configuration not stated), for which the IC50 at P2X purinoceptor 7 [1] was 20 nM; at P2X purinoceptor 7 [2] it was 31.6 nM.

`COc1ccc(CC(=O)NC(NC(=NC#N)Nc2ccccc2C)C(C)(C)C)cc1OC` (single isomer, unassigned; (+)): the IC50 at P2X purinoceptor 7 [1] was 63.1 nM; on P2X purinoceptor 7 [2] it was 12.6 nM.

With `Cc1ccccc1N/C(=N\C#N)NC(NC(=O)Cc1ccc2c(c1)OCO2)C(C)(C)C` (configuration not stated), the IC50 at P2X purinoceptor 7 [1] is 50.1 nM; at P2X purinoceptor 7 [2] it was 39.8 nM.

Turning to `CC(C)(C)C(N=C(NC#N)Nc1cccc2ncccc12)NC(=O)Cc1ccc2c(c1)OCCO2` (configuration not stated), the IC50 on P2X purinoceptor 7 [1] and on P2X purinoceptor 7 [2] was 10 nM each time.

For `CC(C)(C)C(NC(=O)Cc1ccc(C#N)cc1)N/C(=N/C#N)Nc1cccc2ncccc12` (configuration not stated), the results for the IC50 on P2X purinoceptor 7 [1] and on P2X purinoceptor 7 [2] were 39.8 nM and 6.31 nM, respectively.

Take `COc1ccc(CC(=O)NC(NC(=NC#N)Nc2ccccc2Cl)C(C)(C)C)cc1OC` (configuration not stated): the IC50 at P2X purinoceptor 7 [1] is 63.1 nM; on P2X purinoceptor 7 [2], 7.94 nM.

Turning to `COc1ccc(C(=O)NC(N=C(NC#N)Nc2ccccc2C)C(C)(C)C)cc1` (configuration not stated), the IC50 is 7940 nM on P2X purinoceptor 7 [1] and 2510 nM on P2X purinoceptor 7 [2].

Take `COc1cc(OC)cc(C(=O)NC(N/C(=N/C#N)Nc2cccnc2C)C(C)(Cl)Cl)c1` (configuration not stated): the IC50 at P2X purinoceptor 7 [1] was 200 nM; on P2X purinoceptor 7 [2], 1000 nM.
